The record followed here is ChEMBL document CHEMBL4130408, “Photoactivation provides a mechanistic explanation for pan-assay interference behaviour of 2-aminopyrroles in lipoxygenase inhibition” (Eur J Med Chem, 2017).

Activity calls are given as the source filed them. The calls are words filed in the database; no cut-off is given here. A value given as a limit tells only on which side of the number the result lay.

Data set [1] addresses T1, Polyunsaturated fatty acid lipoxygenase ALOX15 (Homo sapiens, UniProt P16050).
T1 sequence (P16050 whole entry): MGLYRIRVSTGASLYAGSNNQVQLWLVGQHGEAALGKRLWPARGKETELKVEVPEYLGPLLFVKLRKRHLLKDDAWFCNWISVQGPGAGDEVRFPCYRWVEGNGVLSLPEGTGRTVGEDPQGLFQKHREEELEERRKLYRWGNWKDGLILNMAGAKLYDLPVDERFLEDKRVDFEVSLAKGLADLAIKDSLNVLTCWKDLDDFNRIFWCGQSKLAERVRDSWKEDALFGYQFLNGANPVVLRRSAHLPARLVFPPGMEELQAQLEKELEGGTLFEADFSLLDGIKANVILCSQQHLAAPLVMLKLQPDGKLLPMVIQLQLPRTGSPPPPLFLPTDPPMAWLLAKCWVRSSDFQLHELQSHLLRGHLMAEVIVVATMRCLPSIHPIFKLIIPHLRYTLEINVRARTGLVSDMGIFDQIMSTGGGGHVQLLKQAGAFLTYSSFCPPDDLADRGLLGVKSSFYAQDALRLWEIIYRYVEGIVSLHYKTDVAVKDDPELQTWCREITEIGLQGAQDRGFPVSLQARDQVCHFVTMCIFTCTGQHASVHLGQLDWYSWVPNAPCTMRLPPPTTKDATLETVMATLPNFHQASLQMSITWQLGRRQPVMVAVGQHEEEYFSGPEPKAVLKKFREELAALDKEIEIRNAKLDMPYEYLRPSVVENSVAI
In words: Inhibition of recombinant human 15-LOX-1 expressed in Escherichia coli BL21(DE3) using linoleic acid as substrate preincubated for 10 mins followed by substrate addition.

Data set [2] deals with HCC-1.2. In words: Cytotoxicity against human HCC1.2 cells assessed as growth inhibition after 48 hrs by neutral red assay. In kind it is functional. The conditions noted are these: for CC50: HCC-1.2, 48 h, read-out: LD50 (the source's name). The essentials:
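HCC-1.2 hepatocarcinoma cells grown in RPMI1640 with 10% heat-inactivated FCS at 37 °C, 5% CO2. 2 × 10^5 cells/well seeded and grown 48 h. Viable cells quantified by neutral red (50 μg/mL) uptake from serum-free medium over 2 h. Dye dissolved in 1% acetic acid/70% ethanol, read as absorbance 560 minus 620 nm. Triplicate wells; three to five independent experiments; LD50 reported.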

Data set [3] has as its system HCC-1.2. In words: Photocytotoxicity against human HCC1.2 cells assessed as decrease in cell viability preincubated with UV light at 365 nm for 10 mins measured after 48 hrs by neutral red assay. In kind it is functional, cell-based.
Data set [4] deals with HCC-1.2. In words: Photocytotoxicity against human HCC1.2 cells assessed as decrease in cell viability preincubated with day light for 10 mins measured after 48 hrs by neutral red assay. It is filed as functional, cell-based.
In data set [5] the target is T2, Polyunsaturated fatty acid lipoxygenase ALOX15 (Homo sapiens) (UniProt P16050).
T2 sequence (whole entry): T1 sequence (P16050 whole entry)
In words: Inhibition of recombinant human 15-LOX-1 expressed in Escherichia coli BL21(DE3) assessed as residual activity at 50 uM using linoleic acid as substrate preincubated for 10 mins followed by substrate addition. The essentials: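 h-15-LOX-1 (1:100 enzyme stock, 1:400 final) preincubated 10 min at room temperature with inhibitor in 25 mM HEPES pH 7.4, then linoleic acid added to 25 µM final (inhibitor 50 µM final). 13(S)-HpODE formation read as A234 over time, rate taken from linear part within first 16 min; no-inhibitor = 100%, no-enzyme = 0%. Triplicate.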

Data set [6] concerns HCC-1.2. Description: Photocytotoxicity against human HCC1.2 cells assessed as decrease in cell viability at 0.4 to 10 uM preincubated with day light for 10 mins measured after 48 hrs by neutral red assay. In kind it is functional, cell-based.
Compound in data set [7]: Nc1[nH]c(C(=O)c2ccccc2)c(-c2ccc(Cl)cc2Cl)c1C(=O)c1ccc(Cl)c(Cl)c1
In words: Uncompetitive inhibition of recombinant human 15-LOX-1 expressed in Escherichia coli BL21(DE3) assessed as apparent Km for substrate at 8 uM using linoleic acid as substrate preincubated for 10 mins followed by substrate addition by Lineweaver-Burk plot analysis (reference value: 32.67 +/- 12.23 uM).

Compound in data set [8]: Nc1[nH]c(C(=O)c2ccccc2)c(-c2ccc(Cl)cc2Cl)c1C(=O)c1ccc(Cl)c(Cl)c1
Description: Uncompetitive inhibition of recombinant human 15-LOX-1 expressed in Escherichia coli BL21(DE3) assessed as apparent Km for substrate at 6 uM using linoleic acid as substrate preincubated for 10 mins followed by substrate addition by Lineweaver-Burk plot analysis (reference value: 32.67 +/- 12.23 uM).

Turning to `Nc1[nH]c(C(=O)c2ccccc2)c(-c2cccc3ccccc23)c1C(=O)c1ccc(Cl)c(Cl)c1`, the IC50 – broadly, the concentration that gives 50% inhibition – in data set [1] was over 100 µM.
As to `Nc1[nH]c(C(=O)c2ccccc2)c(-c2ccc(Cl)cc2Cl)c1C(=O)c1ccc(Cl)cc1`, in the data set with HCC-1.2 [2], the Activity result is “Dose-dependent effect” and the CC50 came out at 1.05 µM. The IC50 in data set [1] was over 100 µM.
The like results for `Nc1[nH]c(C(=O)c2ccccc2)c(-c2ccc(Cl)cc2Cl)c1C(=O)c1cccc(Br)c1` were, in that order, “Dose-dependent effect”, 1.64 µM and 6.3 µM.
On to `CCOC(=O)c1ccc[nH]1`, for which the IC50 in data set [1] was over 100 µM.
On the same count and under the same terms, under `Nc1[nH]c(C(=O)c2ccccc2)c(-c2ccncc2)c1C(=O)c1cccc(Cl)c1` stands over 100 µM.
Turning to `Nc1[nH]c(C(=O)c2ccccc2)c(-c2ccc(F)cc2F)c1C(=O)c1cccc(Cl)c1`, the result in the data set with HCC-1.2 [3] was inactive. Moreover, the result in the data set with HCC-1.2 [4] was inactive. For the same molecule, in the data set with HCC-1.2 [2], the Activity result was “Dose-dependent effect” and the CC50 amounted to 0.99 µM.
Regarding `CCOC(=O)c1ccc(N)[nH]1`, the IC50 in data set [1] is over 100 µM.
`Nc1[nH]c(C(=O)c2ccccc2)c(-c2ccc(Cl)cc2Cl)c1C(=O)c1ccccc1`: in data set [1], the IC50 was over 100 µM. Besides, the Activity in data set [5] was found to be 73.1%.
As for `Nc1[nH]c(C(=O)c2ccccc2)c(-c2ccccc2Cl)c1C(=O)c1cccc(Cl)c1`, the IC50 in data set [1] is over 100 µM.
Regarding `Nc1[nH]c(C(=O)c2ccccc2)c(-c2ccc(Cl)cc2Cl)c1C(=O)c1cccs1`, in data set [1], the IC50 is over 100 µM.
Turning to `Nc1[nH]c(C(=O)c2ccccc2)c(-c2ccc(Cl)cc2)c1C(=O)c1cccc(Cl)c1`, the IC50 in data set [1] was over 100 µM.
For the molecule `Nc1[nH]c(C(=O)c2ccccc2)c(-c2ccc(O)cc2O)c1C(=O)c1cccc(Cl)c1`, in the data set on HCC-1.2 [2], the Activity entry was “Dose-dependent effect” and the CC50 was determined as 2.75 µM. In data set [1], the IC50 was 8.3 µM.
Turning to `Nc1[nH]c(C(=O)c2ccccc2)c(-c2cccc(Cl)c2)c1C(=O)c1cccc(Cl)c1`, the IC50 in data set [1] is over 100 µM.
In the case of `Nc1[nH]c(C(=O)c2ccccc2)c(-c2c(F)cccc2F)c1C(=O)c1ccc(Cl)c(Cl)c1`, in data set [1], the IC50 was over 100 µM. Also, the Activity in data set [5] was 100%.
As for `Nc1[nH]c(C(=O)c2ccccc2)c(-c2ccc(Cl)cc2Cl)c1C(=O)c1cccc(F)c1`, the IC50 in data set [1] was over 100 µM.
For the molecule `Cc1cccc(C(=O)c2c(N)[nH]c(C(=O)c3ccccc3)c2-c2ccc(Cl)cc2Cl)c1`, the outcome in the data set on HCC-1.2 [6] was Active. In addition, in the data set with HCC-1.2 [2], the Activity entry was “Dose-dependent effect” and the CC50 amounted to 1.04 µM. Besides, the IC50 in data set [1] was over 100 µM.
With `Nc1[nH]c(C(=O)c2ccccc2)c(-c2cccnc2)c1C(=O)c1cccc(Cl)c1`, the IC50 in data set [1] was over 100 µM.
The same measure, in the same setting: under `Nc1[nH]c(C(=O)c2ccccc2)c(-c2ccc3c(c2)OCO3)c1C(=O)c1cccc(Cl)c1` stands over 100 µM.
With `NC(=O)c1c(N)[nH]c(C(=O)c2ccccc2)c1-c1ccc(Cl)cc1Cl`, the IC50 in data set [1] is over 100 µM. Moreover, the Activity in data set [5] worked out at 109%.
`Nc1[nH]c(C(=O)c2ccccc2)c(-c2ccncc2)c1C(=O)NCCc1c[nH]c2ccccc12`: the Activity in data set [5] was 106%.
Same read-out and setting: under `COc1ccc(CNC(=O)c2c(N)[nH]c(C(=O)c3ccccc3)c2-c2ccc3ccccc3c2)cc1OC` stands 120%; under `CCCCCCNC(=O)c1c(N)[nH]c(C(=O)c2ccccc2)c1-c1ccc(O)cc1`, 90.8%.
With `Nc1[nH]c(C(=O)c2ccccc2)c(-c2ccc(F)cc2)c1C(=O)c1c[nH]c2ccccc12`, the Activity in data set [5] came to 116%.
Still for that read-out and setting: under `COC(=O)c1c(N)[nH]c(C(=O)c2ccccc2)c1-c1ccccc1Br` stands 74.8%; under `Nc1[nH]c(C(=O)c2ccccc2)c(-c2ccc(C(F)(F)F)cc2)c1C(=O)NCCc1c[nH]c2ccccc12`, 43.5%.
As to `COc1ccc(-c2c(C(=O)c3ccccc3)[nH]c(N)c2C(=O)NC2CC2)cc1OC`, the Activity in data set [5] is 90.2%.
Take `Cc1[nH]c2ccccc2c1C(=O)NCc1ccc(CNC(=O)c2c(N)[nH]c3ccccc23)cc1`: the Activity in data set [5] is 115%.
Still for that read-out and setting: to `Nc1[nH]c(C(=O)c2ccc(Br)cc2)c(-c2ccccc2Cl)c1C(=O)NCCc1c[nH]c2ccccc12` belongs 71%; to `Nc1[nH]c(C(=O)c2ccccc2)c(-c2ccncc2)c1C(=O)NC1CC1`, 91%.
Take `Cc1ccccc1-c1c(C(=O)c2ccccc2)[nH]c(N)c1C(=O)NCCc1c[nH]c2ccccc12`: the Activity in data set [5] was found to be 62.5%.
As for `Nc1[nH]c(C(=O)c2ccccc2)c(-c2ccc(-c3ccccc3)cc2)c1C(=O)c1cccc(Cl)c1`, the half-inhibitory concentration (IC50) in data set [1] was over 100 µM.
Turning to `Nc1[nH]c(C(=O)c2ccccc2)c(-c2ccc(Cl)cc2)c1C(=O)O`, the Activity in data set [5] is 87.9%.
In the case of `Nc1[nH]c(C(=O)c2ccc(Cl)cc2)c(-c2ccc(Br)cc2)c1C(=O)NCCc1c[nH]c2ccccc12`, the Activity in data set [5] was found to be 53.3%.
On the same count and under the same terms, under `CC(C)(C)C(=O)c1c(N)[nH]c(C(=O)c2ccccc2)c1-c1ccc(C(F)(F)F)cc1` stands 86.9%; under `CC(C)(C)C(=O)c1c(N)[nH]c(C(=O)c2ccccc2)c1-c1cc2ccccc2nc1Cl`, 104%; under `Nc1[nH]c(C(=O)c2ccccc2)c(-c2ccccc2C(F)(F)F)c1C(=O)NC1CCCCC1`, 101%.
Same read-out and setting: to `Nc1[nH]c2ccccc2c1C(=O)NCCc1ccc(Cl)cc1Cl` belongs 104%.
For the molecule `Nc1[nH]c(C(=O)c2ccccc2)c(-c2ccc3ccccc3c2)c1C(=O)c1ccc(Cl)c(Cl)c1`, in the data set with HCC-1.2 [2], the Activity entry was “Dose-dependent effect” and the CC50 is 2.64 µM.
With `Nc1[nH]c(C(=O)c2ccc(Br)cc2)c(-c2ccc(Cl)cc2)c1C(=O)NCCc1c[nH]c2ccccc12`, in data set [5], the Activity was determined as 19.3%.
On the same count and under the same terms, to `NC(=O)c1c(N)[nH]c(C(=O)c2ccccc2)c1-c1ccccn1` belongs 82.1%; to `Nc1[nH]c2cc(C(F)(F)F)ccc2c1C(=O)NCc1ccc(F)cc1`, 102%.
The same measure, in the same setting: to `Cc1ccc(-c2c(C(=O)c3ccccc3)[nH]c(N)c2C(=O)NCc2ccc(Cl)cc2)cc1` belongs 94.4%; to `Nc1[nH]c(C(=O)c2ccccc2)c(-c2cccc3ccccc23)c1C(=O)NCc1ccc(F)c(F)c1`, 62.2%.
Still for that read-out and setting: under `Cc1ccccc1-c1c(C(=O)c2ccccc2)[nH]c(N)c1C(=O)c1ccc(Cl)cc1` stands 94.9%.
As to `COc1ccc(C(=O)c2[nH]c(N)c(C(=O)NCCc3c[nH]c4ccccc34)c2-c2c(F)cccc2Cl)cc1`, the Activity in data set [5] amounted to 71.3%.
Still for that read-out and setting: under `Nc1[nH]c(C(=O)c2ccccc2)c(-c2ccc(Cl)cc2)c1C(=O)c1ccc(Cl)cc1` stands 100%.

B1: Polyunsaturated fatty acid lipoxygenase ALOX15 (Homo sapiens), P16050 (protein)
chain: T1 sequence (P16050 whole entry)
For B1, the Km (commonly the concentration of substrate that gives half-maximal velocity) in data set [7] amounted to 20 µM; in data set [8], 24 µM.
